Published values gathered from unrelated publications.
Each line is one published result; the experiments were not run side by side.
Target: Protein kinase C delta type (PRKCD, Homo sapiens, UniProt Q05655)

Compound | assay | setting | remaining binding [%]
O=C(Nc1c[nH]nc1C(=O)NC1CCNCC1)c1cc(F)cc(F)c1 | binding, competition with immobilised ligand | 1 µM | 100
C[C@H](c1ccnc(Nc2nc3ccc(-c4cc(N(C)C)ncn4)cc3[nH]2)c1)N1CCN(C(=O)CC(F)(F)F)CC1 | cell-free assay, competition with immobilised ligand | 0.1 µM | 100
CNC(=O)[C@@H]1CC[C@@H](n2c(-c3ccc4cnccc4c3)nc3ccc(C(=O)NCc4cccc(C(N)=O)c4)cc32)C1 | binding, competition with immobilised ligand | 1 µM | 81
O=C(c1ccc(Nc2nccc(-c3cc4ccccc4s3)n2)cc1)N1CCC(N2CCCC2)CC1 | binding, competition with immobilised ligand | 1 µM | 86
Cc1cc(C)c(-n2ccn3nc(-c4cccnc4)cc23)cc1NC(=O)c1cc(C#N)cc(S(F)(F)(F)(F)F)c1 | cell-free assay, competition with immobilised ligand | 0.1 µM | 93.1
CCN1CCN(Cc2ccc(C(=O)Nc3ccc(C)c(Oc4ccc5c(c4)CC(=O)N5)c3)cc2C(F)(F)F)CC1 | binding, competition with immobilised ligand | 1 µM | 96
FC(F)(F)Oc1cccc(-c2cnc3ccc(-c4ccncc4)nn23)c1 | cell-free assay, competition with immobilised ligand | 5 µM | 71
CN1CCN(c2cnc3c(C4CCN(C(=O)c5ccc(OC(F)(F)F)cc5N)CC4)ncnc3c2)CC1 | cell-free assay, competition with immobilised ligand | 1 µM | 100
N[C@H]1CCN(c2nccc(-c3cnn4ncccc34)n2)C1 | binding | 1 µM | 100
O=C(c1ccc(Nc2ncc(Cl)c(-c3ccc(Cl)s3)n2)cc1)N1CCC(N2CCCC2)CC1 | binding, competition with immobilised ligand | 1 µM | 48
O=C1NC(c2ccccn2)Sc2ccccc21 (stereo not drawn) | cell-free assay, competition with immobilised ligand | 1 µM | 71
c1cnn2ncc(-c3ccnc(N4CCC45COC5)n3)c2c1 | binding | 1 µM | 100
COc1ccc2c(O[C@@H]3C[C@H]4C(=O)N[C@]5(C(=O)O)CC5/C=C\CCCCC[C@H](NC(=O)OC5CCCC5)C(=O)N4C3)cc(-c3csc(NC(=O)C(C)C)n3)nc2c1C (stereo partly drawn) | cell-free assay, competition with immobilised ligand | 1 µM | 84
C[C@H]1CCN(c2nccc(-c3cnn4ncccc34)n2)C1 | binding | 1 µM | 100
Nc1ncc2c(n1)-c1c([nH]c3ccc(C#CC4CC4)cc13)CCCC2 | binding, competition with immobilised ligand | 1 µM | 97
CN(CCCC(F)(F)F)c1nccc(-c2cnn3ncccc23)n1 | binding | 1 µM | 90
c1cncc(-c2cccc(Nc3nccc(NC4CCCCC4)n3)c2)c1 | binding, competition with immobilised ligand | 10 µM | 45
CN(c1nccc(-c2cnn3ncccc23)n1)C1CC1 | binding | 1 µM | 85
CCCOc1ccc([C@@H]2[C@@H](C(=O)O)[C@H](c3ccc4c(c3)OCO4)CN2CC(=O)Nc2c(CC)cccc2CC)cc1 | cell-free assay, competition with immobilised ligand | 1 µM | 100
CN(C)c1nccc(-c2cnn3ncccc23)n1 | binding | 1 µM | 100
O=C(NCCCN1CCOCC1)c1ccc(Nc2nccc(-c3cc4ccccc4s3)n2)cc1 | binding, competition with immobilised ligand | 1 µM | 81
